Screening data (PubChem BioAssay)
Rows were chosen to be rich in hits. Some 2% of all compounds tested hit in one or more screens of this group.
eIF4H FP inh: human eIF4H binding inhibitors, primary screen, translation initiation inhibitor project, biochemical, uHTS, fluorescence polarization. Eukaryotic translation initiation factor 4H (Homo sapiens), Q15056. eIF4H fluorescence polarization binding assay. inhibition, % at 35 µM. hit rate 0.94% among 290,000;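 also: calls also rest on retests at 20 µM and on dose response follow-up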
NS3 helicase inh: inhibitors of HCV NS3 helicase, primary screen, biochemical, Cy5 molecular beacon fluorescence. NS3 helicase DNA unwinding. inhibition, % at 10.9 µM. hit rate 0.56% among 290,000;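 active = inhibition above the mean of all tested compounds plus 3 SD, set per campaign, cut at about 35% in these data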;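 also: 0% = DMSO wells and 100% = thioflavine S control wells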
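Assay system – hepatitis C virus NS3 helicase domain fragment enzyme · Buffer or medium – MOPS pH 6.5, MgCl2, DTT, Tween20, BSA · Reagent – Cy5/quencher beacon DNA duplex and ATP to start · Compound – single 10.9 µM dose · Timing – 1 h at 25 °C · Technique – Cy5 beacon fluorescence read at start and 1 h · Measure – % inhibition of unwinding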
HCV core dimer: inhibitors of HCV core protein dimerization, primary screen, biochemical, TR-FRET, high-throughput; hit rate 0.33% among 300,000; inhibition, % at 5 µM; TR-FRET GST/Flag-core106 dimerization, 1536-well;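 active = inhibition above the mean of all tested compounds plus 3 SD, set per screening campaign, cut at about 45% in these data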
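Material: GST/Flag-tagged HCV core106 proteins. Incubation: 4 h, 22.5 °C incubation. Read-out basis: inhibition (%) from 671 over 617 nm ratio. Measured by: TR-FRET, excitation 340 nm, emission 617 and 671 nm.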
MLLE-PAM2 inh: inhibitors of PABP1 MLLE–PAM2 peptide binding, primary screen, biochemical, fluorescence polarization, FITC-PAM2, GST-MLLE | Polyadenylate-binding protein 1 (Homo sapiens), P11940 | inhibition, % at 20 µM | hit rate 0.36% among 360,000; in the data active = inhibition above about 35%, passing the limit was not always enough;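 also: plate controls were DMSO wells with GST-MLLE for no effect and wells lacking GST-MLLE protein for full effect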
DNA FID counter: compounds displacing fluorescent DNA intercalator, primary screen, artefact control for HCV NS3 helicase inhibitor project, biochemical, FID fluorescence | DNA fluorescent intercalator displacement | inhibition, % at 7.9 µM | hit rate 0.17% among 290,000; in the data active = inhibition above about 37%;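 also: 0% = vehicle and 100% = reference compound; higher means more ethidium bromide displaced from hairpin DNA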
PABP FP inh: PABP poly(A) RNA binding inhibitors, primary screen, biochemical, fluorescence polarization, uHTS; Polyadenylate-binding protein 1 (Homo sapiens), P11940; inhibition, % at 35 µM; hit rate 1% among 290,000; AID 2014, 2009;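 also: calls also rest on retests at 20 µM and on dose response follow-up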
The depositor's hits bear a star; ? = inconclusive; · = no result shown; + = active, no number. Unless noted, no rule for the calls is given here.

SMILES	eIF4H FP inh	NS3 helicase inh	HCV core dimer	MLLE-PAM2 inh	DNA FID counter	PABP FP inh
COc1ccc2nc(NC(=O)C3=NN(c4ccccc4)C(=O)CC3)sc2c1	-9	11	25	2	-17	14
O=c1oc2cc([N+](=O)[O-])ccc2nc1/C=C(O)/C=C/c1ccccc1	72*	22	1	·	-6	28
COC(=O)c1sccc1NC(=S)Nc1ccccc1	-6	-6	-3	20	3	54
CSCCC(NC(N)=O)C(=O)Nc1cccc(C#N)c1 (centres undefined)	53*	-2	0	-2	4	-12
COc1ccc(S(=O)(=O)N(CC(=O)N2CCCCCC2)c2ccccc2OC)cc1	0	0	4	-6	-38	-2
CCOc1ccc(C2OCCC(C)O2)cc1OC (centres undefined)	·	·	·	4	·	·
COc1ccc(CCNC(=O)COC(=O)c2cc(S(=O)(=O)N3CCCC3)ccc2O)cc1	·	·	·	-11	·	·
COCc1cc(Sc2ccc(OC)cc2)nc(-c2ccccc2)n1	+	0	5	-2	4	64
O=C(c1cc(-c2ccco2)nn1-c1cccc(Cl)c1)N1CCCCC1	-3	23	56*	10	-19	-4
Cc1ccc(CN2C(=O)N/C(=C\c3cccn3-c3cccc(C(=O)O)c3)C2=O)cc1	90	4	-2	7	-7	2.6*
CCOc1ccc(Oc2ccc(NS(=O)(=O)c3ccc(CCC(=O)O)cc3)cc2)cc1	·	·	·	-4	·	·
COC(=O)c1cnc(Nc2nc(CN)cs2)nc1C(F)(F)F	·	·	·	0	·	·
O=C(N/N=C/c1cc(Br)c(Br)o1)C(O)c1ccccc1 (centres undefined)	63*	26	9	-22	-5	-11
CN(Cc1ccccc1)S(=O)(=O)c1ccc(NC(=S)NC(=O)C2CCCCC2)cc1	-18	0	11	21	-4	-3
CCCCc1ccc(C2C(C#N)=C(N)SC(N)=C2C#N)s1	?	30	59*	·	-2	?
CC(C)C[C@H](NC(=O)/C=C/[C@H]1O[C@@H](n2ccc(=O)[nH]c2=O)[C@H](O)[C@@H]1O)C(=O)O	·	·	·	-6	·	·
COc1cc(/C=N/OCC(=O)Nc2ccc(OC(F)F)cc2)ccc1OCc1ccccc1	66*	-9	1	-57	-22	0
O=C(CCS(=O)(=O)c1ccc(Br)cc1)NCCc1ccccc1	82	8	2	2	-18	24
